Measurements as given in ChEMBL document CHEMBL1287727, “Structure and biological evaluation of novel cytotoxic sterol glycosides from the marine red alga Peyssonnelia sp” (Bioorg Med Chem, 2010).
In brackets after ≈: the same amount, converted by molar mass. Activity calls are given as the source filed them. No cut-off for these calls is given here.

Tests used:
[1] = tested on: PC-3; assay: Cytotoxicity against human PC3 cells after 72 hrs by MTS assay; format: functional, cell-based; conditions: PC-3, 72 h
[2] = tested on: MDA-MB-468; assay: Cytotoxicity against human MDA-MB-468 cells after 72 hrs by MTS assay; format: functional, cell-based; conditions: MDA-MB-468, 72 h
[3] = tested on: DU-4475; assay: Cytotoxicity against human DU4475 cells after 72 hrs by MTS assay; format: functional, cell-based; conditions: DU-4475, 72 h
[4] = tested on: MDA-MB-231; assay: Cytotoxicity against human MDA-MB-231 cells after 72 hrs by MTS assay; format: functional, cell-based; conditions: MDA-MB-231, 72 h
[5] = tested on: DU-145; assay: Cytotoxicity against human DU145 cells after 72 hrs by MTS assay; format: functional, cell-based; conditions: DU-145, 72 h
[6] = Cytotoxicity against human LNCaP-FGC cells after 72 hrs by MTS assay; format: functional, cell-based; conditions: LNCaP-Clone-FGC
[7] = tested on: HCT-116; assay: Cytotoxicity against human HCT116 cells after 72 hrs by MTS assay; format: functional, cell-based; conditions: HCT-116, 72 h
[8] = tested on: A549; assay: Cytotoxicity against human A549 cells after 72 hrs by MTS assay; format: functional, cell-based; conditions: A549, 72 h
[9] = tested on: BT-549; assay: Cytotoxicity against human BT549 cells after 72 hrs by MTS assay; format: functional, cell-based; conditions: BT-549, 72 h
[10] = tested on: CCRF-CEM; assay: Cytotoxicity against human CCRF-CEM cells after 72 hrs by MTS assay; format: functional, cell-based
[11] = Cytotoxicity against human A2780DDP cells after 72 hrs by MTS assay; format: functional, cell-based
[12] = tested on: Mycobacterium tuberculosis; assay: Antimicrobial activity against Mycobacterium tuberculosis H37Rv by microplate alamar blue assay; format: functional, organism-based
Summary of the method: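 M. tuberculosis H37Rv (ATCC 27294) tested by microplate alamar blue assay.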

[13] = Cell cycle arrest in human A2780DDP cells at 10 uM after 48 hrs using propidium iodine staining by flow cytometry; format: functional, cell-based
Summary of the method: (§1)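 A2780/DDP-S ovarian cancer cells were treated at 1.0, 3.0 and 10 µM for 24 or 48 h. DNA was stained with propidium iodide and cell-cycle distribution was analysed by flow cytometry.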

[14] = Cell cycle arrest in human A2780DDP cells at 10 uM after 24 hrs using propidium iodine staining by flow cytometry; format: functional, cell-based; summary of the method: as §1
[15] = tested on: Candida albicans; assay: Antifungal activity against amphotericin-resistant Candida albicans ATCC 90873; format: functional
[16] = tested on: Plasmodium falciparum; assay: Antimalarial activity against Plasmodium falciparum; format: functional, organism-based
Summary of the method: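 Parasite proliferation was read out with a SYBR Green-based assay.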

[17] = tested on: Enterococcus faecium; assay: Antibacterial activity against vancomycin-resistant Enterococcus faecium ATCC 700221; format: functional
[18] = organism: Homo sapiens; assay: Induction of apoptosis in human A2780DDP cells assessed as PARP cleavage at 10 uM after 24 hrs by flow cytometry; format: functional, cell-based
Summary of the method: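 A2780/DDP-S ovarian cancer cells were exposed at 1.0, 3.0 and 10 µM for 24 or 48 h. Apoptosis was scored by flow cytometry as the presence of cleaved PARP, a marker of caspase activation.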

[19] = organism: Homo sapiens; assay: Induction of apoptosis in human A2780DDP cells assessed as PARP cleavage at 10 uM after 48 hrs by flow cytometry; format: functional, cell-based
[20] = tested on: Staphylococcus aureus; assay: Antibacterial activity against methicillin-resistant Staphylococcus aureus ATCC 33591; format: functional

SMILES | IC50 [1] | IC50 [2] | IC50 [3] | IC50 [4] | IC50 [5] | IC50 [6] | IC50 [7] | IC50 [8] | IC50 [9] | IC50 [10] | IC50 [11] | IC50 [12] | Activity [13] | Activity [14] | MIC [15] | IC50 [16] | Activity [17] | Activity [18] | Activity [19] | Activity [20]
CC(C)CCC[C@@H](C)[C@H]1CC[C@H]2[C@@H]3CCC4=CC(=O)CC[C@]4(C)[C@H]3CC[C@]12C [4-CHOLESTEN 3-ONE] | > 25 µM | 6.09 µM | 6.74 µM | 13.5 µM | 20.3 µM | 5.96 µM | 9.58 µM | – | – | – | – | – | – | – | – | – | – | – | – | –
CC(C)CCC[C@@H](C)[C@H]1CC[C@H]2[C@@H]3CCC4=C[C@@H](O)CC[C@]4(C)[C@H]3CC[C@]12C | > 25 µM | > 25 µM | > 25 µM | > 25 µM | > 25 µM | > 25 µM | > 25 µM | – | – | – | – | – | – | – | – | – | – | – | – | –
CC(C)CCC[C@@H](C)[C@H]1CC[C@H]2[C@@H]3CCC4=C[C@@H](O)CC[C@]4(CO[C@@H]4O[C@H](CO)[C@@H](O)[C@H](O)[C@H]4O)[C@H]3CC[C@]12C | > 25 µM | 6.69 µM | 6.09 µM | 16.9 µM | > 25 µM | 24.2 µM | > 25 µM | > 25 µM | 11.9 µM | 9.82 µM | > 25 µM | – | – | – | – | – | – | – | – | –
CC(C)CCC[C@@H](C)[C@H]1CC[C@H]2[C@@H]3CCC4=CC(=O)CC[C@]4(CO[C@@H]4O[C@H](CO)[C@@H](O)[C@H](O)[C@H]4O)[C@H]3CC[C@]12C | 3.44 µM | 0.86 µM | 1.29 µM | 1.27 µM | 1.31 µM | 3.4 µM | 3.13 µM | 0.93 µM | 1.26 µM | 1.97 µM | 1.39 µM | > 40 µM | inactive | inactive | 25 mg/L (≈ 44.4 µM) | > 40 µM | 6.3 µg/mL | inactive | inactive | –
CC(C)CCC[C@@H](C)[C@H]1CC[C@H]2[C@@H]3CCC4=CC(=O)CC[C@]4(CO)[C@H]3CC[C@]12C | 1.96 µM | 3.99 µM | 1 µM | 22.3 µM | 5.05 µM | 15.6 µM | 20.9 µM | – | – | – | – | – | – | – | – | – | – | – | – | –
CC(=O)N[C@H]1[C@H](OC[C@]23CC[C@H](O)C=C2CC[C@@H]2[C@@H]3CC[C@]3(C)[C@@H]([C@H](C)CCCC(C)C)CC[C@@H]23)O[C@H](CO)[C@@H](O)[C@@H]1O | 9.61 µM | 7.13 µM | 6.12 µM | 10.2 µM | > 25 µM | 21.4 µM | > 25 µM | > 25 µM | 10.1 µM | 10.7 µM | 8.98 µM | – | – | – | – | – | – | – | – | –
CC(=O)N[C@H]1[C@H](OC[C@]23CCC(=O)C=C2CC[C@@H]2[C@@H]3CC[C@]3(C)[C@@H]([C@H](C)CCCC(C)C)CC[C@@H]23)O[C@H](CO)[C@@H](O)[C@@H]1O | 2.4 µM | 0.71 µM | 2.44 µM | 1.01 µM | 1.35 µM | 1.48 µM | 2.23 µM | 0.97 µM | 1.24 µM | 1.45 µM | 1.35 µM | > 40 µM | inactive | inactive | 25 mg/L (≈ 41.4 µM) | > 40 µM | 12.5 µg/mL | – | inactive | 3.1 µg/mL
